What was measured:
Rattus norvegicus [1] = experiment: Biodistribution in Sprague-Dawley rat skin 2 minutes after intravenous administration, [99mTc]/[125I]IAP ratio); assay type: ADME, organism-based, Zone of skin; conditions: in vivo
In short: (§1)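 99mTc complex and [125I]iodoantipyrine were co-injected iv into rats. Rats were killed by cardiectomy at 2 or 15 min, and organs were excised, weighed and gamma-counted in two channels with spillover correction. The ratio is 99mTc percent dose divided by 125I percent dose in the same organ, averaged over three rats. Radiochemical purity of the complexes was >95% by reversed-phase HPLC.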

Rattus norvegicus [2] = experiment: Biodistribution in Sprague-Dawley rat small intestine 15 minutes after intravenous administration, [99mTc]/[125I]IAP ratio); assay type: ADME, organism-based; conditions: in vivo, 0.25 h; in short: as §1
Rattus norvegicus [3] = experiment: Biodistribution in Sprague-Dawley rat small intestine 2 minutes after intravenous administration, [99mTc]/[125I]IAP ratio); assay type: ADME, organism-based; conditions: in vivo; in short: as §1
Rattus norvegicus [4] = experiment: Biodistribution in Sprague-Dawley rat spleen 15 minutes after intravenous administration, [99mTc]/[125I]IAP ratio); assay type: ADME, organism-based; conditions: in vivo, 0.25 h; in short: as §1
Rattus norvegicus [5] = experiment: Biodistribution in Sprague-Dawley rat spleen 2 minutes after intravenous administration, [99mTc]/[125I]IAP ratio); assay type: ADME, organism-based; conditions: in vivo; in short: as §1
Rattus norvegicus [6] = experiment: Biodistribution in Sprague-Dawley rat stomach 2 minutes after intravenous administration, [99mTc]/[125I]IAP ratio); assay type: ADME, organism-based; conditions: in vivo; in short: as §1
Rattus norvegicus [7] = experiment: Biodistribution in Sprague-Dawley rat thyroid 2 minutes after intravenous administration, [99mTc]/[125I]IAP ratio); assay type: ADME, organism-based, Thyroid gland; conditions: in vivo; in short: as §1
Rattus norvegicus [8] = experiment: Biodistribution in Sprague-Dawley rats heart 15 minutes after intravenous administration, [99mTc]/[125I]IAP ratio); assay type: ADME, organism-based; conditions: in vivo, 0.25 h; in short: as §1
Rattus norvegicus [9] = experiment: Biodistribution in Sprague-Dawley rat blood 15 minutes after intravenous administration, [99mTc]/[125I]IAP ratio); assay type: ADME, organism-based; conditions: in vivo, 0.25 h; in short: as §1
Rattus norvegicus [10] = experiment: Biodistribution in Sprague-Dawley rat brain 15 minutes after intravenous administration, [99mTc]/[125I]IAP ratio); assay type: ADME, organism-based; conditions: in vivo, 0.25 h; in short: as §1
Rattus norvegicus [11] = experiment: Biodistribution in Sprague-Dawley rat brain 2 minutes after intravenous administration, [99mTc]/[125I]IAP ratio); assay type: ADME, organism-based; conditions: in vivo; in short: as §1
Rattus norvegicus [12] = experiment: Biodistribution in Sprague-Dawley rat heart 2 minutes after intravenous administration, [99mTc]/[125I]IAP ratio); assay type: ADME, organism-based; conditions: in vivo; in short: as §1
Rattus norvegicus [13] = experiment: Biodistribution in Sprague-Dawley rat stomach 15 minutes after intravenous administration, [99mTc]/[125I]IAP ratio); assay type: ADME, organism-based; conditions: in vivo, 0.25 h; in short: as §1
Rattus norvegicus [14] = experiment: Biodistribution in Sprague-Dawley rat kidneys(2) 15 minutes after intravenous administration, [99mTc]/[125I]IAP ratio); assay type: ADME, organism-based, Kidney; conditions: in vivo, 0.25 h; in short: as §1
Rattus norvegicus [15] = experiment: Biodistribution in Sprague-Dawley rat kidneys(2) 2 minutes after intravenous administration, [99mTc]/[125I]IAP ratio); assay type: ADME, organism-based, Kidney; conditions: in vivo; in short: as §1
Rattus norvegicus [16] = experiment: Biodistribution in Sprague-Dawley rat liver 15 minutes after intravenous administration, [99mTc]/[125I]IAP ratio); assay type: ADME, organism-based; conditions: in vivo, 0.25 h; in short: as §1
Rattus norvegicus [17] = experiment: Biodistribution in Sprague-Dawley rat liver 2 minutes after intravenous administration, [99mTc]/[125I]IAP ratio); assay type: ADME, organism-based; conditions: in vivo; in short: as §1
Rattus norvegicus [18] = experiment: Biodistribution in Sprague-Dawley rat lungs(2) 15 minutes after intravenous administration, [99mTc]/[125I]IAP ratio); assay type: ADME, organism-based, Lung; conditions: in vivo, 0.25 h; in short: as §1
Rattus norvegicus [19] = experiment: Biodistribution in Sprague-Dawley rat lungs(2) 2 minutes after intravenous administration, [99mTc]/[125I]IAP ratio); assay type: ADME, organism-based, Lung; conditions: in vivo; in short: as §1
Rattus norvegicus [20] = experiment: Biodistribution in Sprague-Dawley rat muscle 15 minutes after intravenous administration, [99mTc]/[125I]IAP ratio); assay type: ADME, organism-based, Muscle tissue; conditions: in vivo, 0.25 h; in short: as §1
Rattus norvegicus [21] = experiment: Biodistribution in Sprague-Dawley rat muscle 2 minutes after intravenous administration, [99mTc]/[125I]IAP ratio); assay type: ADME, organism-based, Muscle tissue; conditions: in vivo; in short: as §1
Rattus norvegicus [22] = experiment: Biodistribution in Sprague-Dawley rat skin 15 minutes after intravenous administration, [99mTc]/[125I]IAP ratio); assay type: ADME, organism-based, Zone of skin; conditions: in vivo, 0.25 h; in short: as §1
[23] = Partition coefficient was determined atpH 7.0.; assay type: ADME; conditions: octanol/water, pH 7
In short: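 99mTc-labelled BAT complex shaken with 3 g each of 1-octanol and 0.1 M phosphate buffer (pH 7.0), vortexed 3 min at room temperature, centrifuged 5 min. Two 0.5 g samples per layer counted in a well counter; PC = cpm/g octanol over cpm/g buffer. Octanol layer repartitioned until values were consistent; usually repeated three times.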

Homo sapiens = species on record: Homo sapiens; experiment: The human serum protein binding activity was determined; assay type: functional
In short: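 Equilibrium dialysis: 0.4 mL pooled human serum against 0.4 mL 0.15 M phosphate buffer pH 7.4 containing 99mTc complex (~0.025 μCi), rotated 18 h at 37 °C. Both sides weighed and counted; percent free = buffer/serum radioactivity concentration ratio × 100. Membrane counted afterwards to check membrane binding.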

Rattus norvegicus [24] = experiment: Biodistribution in Sprague-Dawley rat blood 2 minutes after intravenous administration, [99mTc]/[125I]IAP ratio); assay type: ADME, organism-based; conditions: in vivo; in short: as §1
Rattus norvegicus [25] = experiment: Biodistribution in Sprague-Dawley rat thyroid 15 minutes after intravenous administration, [99mTc]/[125I]IAP ratio); assay type: ADME, organism-based, Thyroid gland; conditions: in vivo, 0.25 h; in short: as §1

Dose (Rattus norvegicus [1]): 6.72%
Dose (Rattus norvegicus [2]): 19.5%
Dose (Rattus norvegicus [3]): 4.46%
Dose (Rattus norvegicus [4]): 0.309%
Dose (Rattus norvegicus [5]): 0.349%
Dose (Rattus norvegicus [6]): 1.12%
Dose (Rattus norvegicus [7]): 0.088%
Dose (Rattus norvegicus [8]): 0.3%
Dose (Rattus norvegicus [9]): 9.14%
Dose (Rattus norvegicus [10]): 0.15%
Dose (Rattus norvegicus [11]): 0.24%
Dose (Rattus norvegicus [12]): 0.887%
Dose (Rattus norvegicus [13]): 0.85%
Dose (Rattus norvegicus [14]): 2.39%
Dose (Rattus norvegicus [15]): 2.21%
Dose (Rattus norvegicus [16]): 16.8%
Dose (Rattus norvegicus [17]): 16.7%
Dose (Rattus norvegicus [18]): 1.31%
Dose (Rattus norvegicus [19]): 2.27%
Dose (Rattus norvegicus [20]): 14.9%
Dose (Rattus norvegicus [21]): 13.4%
Dose (Rattus norvegicus [22]): 6.53%
Partition coefficient [23]: 64.5
Free (Homo sapiens): 42.5%
Dose (Rattus norvegicus [24]): 18.1%
Dose (Rattus norvegicus [25]): 0.053%
Structure (SMILES): CC(C)(S)CNCC(CO)NCC(C)(C)S.Cl.Cl (stereo unspecified)
